Data set [1] concerns the target T1, Kappa-type opioid receptor (Homo sapiens, UniProt P41145). Nature of the data set: Agonist activity at human recombinant KOR expressed in CHO cells assessed as calcium mobilization by Fluo-4 AM based fluorescence analysis relative to DynA. Format: functional, cell-based. The procedure, abridged:
(§1)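 CHO cells stably co-expressing human recombinant KOR and C-terminally modified Gαqi5; calcium mobilization concentration-response curves. pEC50 from curve fitting with Hill coefficient; intrinsic activity α as ligand Emax over Emax of standard agonist dynorphin A. Mean ± SEM of at least 3 separate experiments, each in duplicate.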

Data set [2] is described as follows: Stability of compound in Wistar rat brain homogenate assessed as compound remaining after 90 mins by RP-HPLC analysis. To be noted: read-out: Stability. It is filed as ADME. Put shortly:
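Peptide incubated with Wistar rat brain homogenate at 37°C, sampled at 0, 7.5, 15, 22.5, 30 and 90 min; remaining intact peptide quantified by RP-HPLC peak area %; value is amount left at 90 min.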

In data set [3] the target is T2, Delta-type opioid receptor (Homo sapiens, UniProt P41143). Nature of the data set: Agonist activity at human recombinant DOR expressed in CHO cells assessed as calcium mobilization up to 1 uM by Fluo-4 AM based fluorescence analysis. Format: functional, cell-based. For orientation: A change in cytosolic calcium serves as a functional read-out for many receptors and channels.

Data set [4] is described as follows: Retention time of compound by RP-HPLC analysis. It is filed as physicochemical.
For data set [5], the target named is Mu-type opioid receptor (Rattus norvegicus, UniProt P33535). Nature of the data set: Displacement of [3H]DAMGO from MOR in Wistar rat brain homogenates by liquid scintillation counting analysis. It is filed as tissue-based. The procedure, abridged: (§2)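 Competition binding in brain membranes of adult male Wistar rats, [3H]DAMGO for MOR or [3H][Ile5,6]deltorphin-2 for DOR. IC50 from log dose-displacement curves, converted to Ki by Cheng-Prusoff. Mean ± SEM of three independent experiments in duplicate.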

Data set [6] deals with Mus musculus. Nature of the data set: Antinociceptive activity in BalbC albino mouse assessed as latency of jumping at 10 mg/kg, ip after 15 mins by hot-plate method. Format: functional. (In general: Hot-plate and tail-flick tests time the reaction to a heat stimulus.)
For data set [7], the target named is Kappa-type opioid receptor (Cavia porcellus, UniProt P41144). In words: Displacement of [3H]nor-BNI from KOR in Dunkin Hartley guinea pig brain homogenates by liquid scintillation counting analysis. It is filed as tissue-based. On the technique in general: Displacement assays read how much labelled ligand stays bound in the presence of the test substance.
Data set [8] has as its target T1, Kappa-type opioid receptor. In words: Agonist activity at human recombinant KOR expressed in CHO cells assessed as calcium mobilization by Fluo-4 AM based fluorescence analysis. It is filed as functional, cell-based. Put shortly: as §1
The subject of data set [9] is Mus musculus. Nature of the data set: Antinociceptive activity in icv dosed BalbC albino mouse assessed as latency of jumping after 10 mins by hot-plate method. Format: functional. Put shortly:
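Injection icv into left lateral ventricle (10 μL/animal) of hand-restrained mice; hot-plate test at 55 ± 0.5°C 10 min post-injection, jumping latency with 240 s cut-off. Response as %MPE = (t1 − t0)/(t2 − t0) × 100; ED50 by nonlinear regression; 7-10 animals per group.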

Data set [10] has as its target Delta-type opioid receptor (Rattus norvegicus, UniProt P33533). Nature of the data set: Displacement of [3H][Ile5,6]deltorphin-2 from DOR in Wistar rat brain homogenates by liquid scintillation counting analysis. Format: tissue-based. The procedure, abridged: as §2
Data set [11] concerns the target Mu-type opioid receptor (Homo sapiens, UniProt P35372). Nature of the data set: Agonist activity at human recombinant MOR expressed in CHO cells assessed as calcium mobilization by Fluo-4 AM based fluorescence analysis. It is filed as functional, cell-based.
The test system of data set [12] is Mus musculus. Nature of the data set: Antinociceptive activity in ip dosed BalbC albino mouse assessed as latency of jumping after 15 mins by hot-plate method. Format: functional. To be noted: for ED50: 0.25 h.
Data set [13] concerns Mus musculus. Nature of the data set: Antinociceptive activity in BalbC albino mouse assessed as latency of jumping at 3 mg/kg, ip after 15 mins by hot-plate method. Format: functional, organism-based.
In data set [14] the test system is Mus musculus. Nature of the data set: Antinociceptive activity in BalbC albino mouse assessed as latency of jumping at 3 mg/kg, ip after 30 to 60 mins by hot-plate method. It is filed as functional, organism-based. The procedure, abridged: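 Time course after single ip dose of 3 mg/kg; hot-plate (55 ± 0.5°C) jump latency read at 15, 30, 45 and 60 min, 240 s cut-off. Expressed as %MPE from control, test and cut-off latencies; mean ± SEM, 7-10 mice per group, each tested once.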

Data set [15] concerns the target T2, Delta-type opioid receptor. Nature of the data set: Agonist activity at human recombinant DOR expressed in CHO cells assessed as calcium mobilization by Fluo-4 AM based fluorescence analysis. It is filed as functional, cell-based.
Data set [16] addresses T2, Delta-type opioid receptor. In words: Agonist activity at human recombinant DOR expressed in CHO cells assessed as calcium mobilization by Fluo-4 AM based fluorescence analysis relative to DPDPE. It is filed as functional, cell-based. Put shortly:
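CHO cells stably co-expressing human recombinant DOR and chimeric Gαqi5 (G66D variant); intracellular calcium rise measured across concentration-response curves. Agonist potency as pEC50; efficacy as intrinsic activity α, ratio of ligand Emax to standard agonist (DPDPE) Emax. Mean ± SEM, at least 3 separate experiments in duplicate.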

Active and inactive are the calls of the source. Positions of bridges follow the written chain, without caps; N, C: chain ends. Non-standard residues stand in square brackets, D forms with d. Residues, ends and D or L forms follow the SMILES beside them. d1Nal = N[C@H](Cc1cccc2ccccc12)C(=O)O; d2Nal = N[C@H](Cc1ccc2ccccc2c1)C(=O)O; Dmt = Cc1cc(O)cc(C)c1C[C@H](N)C(=O)O A value given as a limit tells only on which side of the number the result lay.

Mu-type opioid receptor (Homo sapiens, UniProt P35372), sequence (P35372 whole entry): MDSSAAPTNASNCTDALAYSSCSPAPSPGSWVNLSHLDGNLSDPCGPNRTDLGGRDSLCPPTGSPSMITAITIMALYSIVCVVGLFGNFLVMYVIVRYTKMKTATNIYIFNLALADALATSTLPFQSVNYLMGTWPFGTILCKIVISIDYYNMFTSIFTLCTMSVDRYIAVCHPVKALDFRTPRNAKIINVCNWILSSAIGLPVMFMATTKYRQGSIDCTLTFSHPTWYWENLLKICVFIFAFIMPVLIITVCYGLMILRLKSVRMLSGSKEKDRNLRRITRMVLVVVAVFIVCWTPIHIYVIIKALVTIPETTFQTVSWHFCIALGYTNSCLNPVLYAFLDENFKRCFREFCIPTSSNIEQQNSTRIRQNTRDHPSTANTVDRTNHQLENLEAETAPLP
T2 sequence (P41143 whole entry): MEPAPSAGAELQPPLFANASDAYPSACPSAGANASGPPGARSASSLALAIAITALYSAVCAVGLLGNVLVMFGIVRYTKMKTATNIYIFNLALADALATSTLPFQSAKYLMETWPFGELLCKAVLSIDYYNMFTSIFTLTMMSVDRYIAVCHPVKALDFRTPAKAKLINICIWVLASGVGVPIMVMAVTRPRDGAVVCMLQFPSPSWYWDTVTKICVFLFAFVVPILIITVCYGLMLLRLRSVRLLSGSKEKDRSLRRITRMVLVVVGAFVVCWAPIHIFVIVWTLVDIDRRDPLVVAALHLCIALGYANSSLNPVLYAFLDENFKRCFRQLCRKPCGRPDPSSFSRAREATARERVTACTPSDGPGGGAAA
T1 sequence (P41145 whole entry): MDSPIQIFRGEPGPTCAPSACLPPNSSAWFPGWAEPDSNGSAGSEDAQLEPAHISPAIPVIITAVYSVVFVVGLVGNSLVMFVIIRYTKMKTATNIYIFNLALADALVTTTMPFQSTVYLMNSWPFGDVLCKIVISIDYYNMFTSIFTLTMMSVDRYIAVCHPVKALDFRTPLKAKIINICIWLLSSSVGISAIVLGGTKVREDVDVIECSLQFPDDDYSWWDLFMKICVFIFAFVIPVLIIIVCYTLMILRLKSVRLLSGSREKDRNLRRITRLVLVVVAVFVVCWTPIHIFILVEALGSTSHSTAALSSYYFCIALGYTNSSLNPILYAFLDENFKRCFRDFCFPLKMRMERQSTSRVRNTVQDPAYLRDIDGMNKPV
Mu-type opioid receptor (Rattus norvegicus, UniProt P33535), sequence (P33535 whole entry): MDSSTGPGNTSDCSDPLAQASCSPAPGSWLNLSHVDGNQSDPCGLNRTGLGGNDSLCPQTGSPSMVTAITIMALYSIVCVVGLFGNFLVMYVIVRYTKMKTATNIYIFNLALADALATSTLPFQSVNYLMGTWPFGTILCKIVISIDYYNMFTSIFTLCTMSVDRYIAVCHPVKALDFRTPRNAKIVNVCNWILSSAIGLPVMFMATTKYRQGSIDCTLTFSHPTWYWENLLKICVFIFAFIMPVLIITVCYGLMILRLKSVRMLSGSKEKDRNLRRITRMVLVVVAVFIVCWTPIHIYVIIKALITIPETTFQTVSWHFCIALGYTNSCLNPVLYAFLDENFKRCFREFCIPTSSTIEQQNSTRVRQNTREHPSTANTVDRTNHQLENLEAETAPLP
Delta-type opioid receptor (Rattus norvegicus, UniProt P33533), sequence (P33533 whole entry): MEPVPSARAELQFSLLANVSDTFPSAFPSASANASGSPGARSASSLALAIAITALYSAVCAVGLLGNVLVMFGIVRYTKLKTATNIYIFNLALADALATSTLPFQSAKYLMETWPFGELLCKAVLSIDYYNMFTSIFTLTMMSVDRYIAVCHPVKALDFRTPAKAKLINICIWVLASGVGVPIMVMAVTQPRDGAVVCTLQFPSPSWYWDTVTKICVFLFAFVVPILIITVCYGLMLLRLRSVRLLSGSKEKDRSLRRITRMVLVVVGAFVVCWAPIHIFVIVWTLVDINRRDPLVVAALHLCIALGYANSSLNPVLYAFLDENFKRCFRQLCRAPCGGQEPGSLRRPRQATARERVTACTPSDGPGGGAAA
Kappa-type opioid receptor (Cavia porcellus, UniProt P41144), sequence (P41144 whole entry): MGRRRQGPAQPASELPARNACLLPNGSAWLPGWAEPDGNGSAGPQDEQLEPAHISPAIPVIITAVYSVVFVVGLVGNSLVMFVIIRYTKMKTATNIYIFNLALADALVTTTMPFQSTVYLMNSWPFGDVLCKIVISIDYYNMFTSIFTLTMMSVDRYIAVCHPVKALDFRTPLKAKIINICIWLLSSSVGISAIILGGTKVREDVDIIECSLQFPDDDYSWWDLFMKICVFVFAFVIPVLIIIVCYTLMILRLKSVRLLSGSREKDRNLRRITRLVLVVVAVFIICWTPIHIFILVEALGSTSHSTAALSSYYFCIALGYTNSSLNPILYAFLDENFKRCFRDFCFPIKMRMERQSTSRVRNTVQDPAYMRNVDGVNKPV

What is called Ki is the dissociation constant of the complex between target and ligand, obtained from inhibition or displacement. A higher Ki goes with weaker binding. The term EC50 denotes the concentration needed to bring the measured effect to its halfway point. As to `Cc1cc(O)cc(C)c1C[C@H](N)C(=O)N[C@@H]1CCCCNC(=O)C[C@@H](C(N)=O)NC(=O)[C@H](Cc2ccccc2)NC(=O)[C@@H](Cc2cccc3ccccc23)NC1=O`, the Intrinsic activity in [1] amounted to 0.43. The remaining at 1.5 h in data set [2] is 93.8%. Further, the pEC50 entry in data set [3] is “inactive”. In data set [4], this compound registered a Retention_time of 16.21 min. In addition, the results for the Ki (on Mu-type opioid receptor [5]; in data set [7]; in data set [10]) were 69.2 nM, 56.6 nM and 9170 nM, respectively. Moreover, the Activity in the data set on Mus musculus [6] came to 17%. For the same compound, the EC50 is 1290 nM in [8] and 20 nM at Mu-type opioid receptor [11]. For the same compound, in the data set on Mus musculus [9], the ED50 is 0.714 µg.

For the compound `Cc1cc(O)cc(C)c1C[C@H](N)C(=O)N[C@@H]1CCCCNC(=O)C[C@@H](C(N)=O)NC(=O)[C@H](Cc2ccccc2)NC(=O)[C@@H](Cc2ccc3ccccc3c2)NC1=O`, the Intrinsic activity in [1] was 0.31. Further, the remaining at 1.5 h in data set [2] is 85.4%. For the same compound, the pEC50 entry in data set [3] was “inactive”. In [4], the Retention_time is 16.38 min. The Ki was found to be 16.8 nM on Mu-type opioid receptor [5], 751 nM in data set [7] and 4250 nM in data set [10]. The Activity in the data set with Mus musculus [6] amounted to 24%. Moreover, the EC50 was 1700 nM in data set [8] and 11.5 nM at Mu-type opioid receptor [11]. Also, the ED50 in the data set with Mus musculus [9] was 0.533 µg.

The Emax is the greatest response seen or fitted, relative to the assay's reference. Turning to `NC(=O)[C@@H]1CC(=O)NCCCC[C@@H](NC(=O)[C@@H](N)Cc2ccc(O)cc2)C(=O)N[C@@H](Cc2ccccc2)C(=O)N[C@@H](Cc2ccccc2)C(=O)N1` (H-Y[dK]FFD-NH2; lactam 2-5), the figures for the Activity entry in the data set with Mus musculus [12] and with Mus musculus [6] were “Dose-dependent effect” and 88%, respectively. For the same compound, the results for the ED50 with Mus musculus [12] and in the data set on Mus musculus [9] were below 0.01 mg/kg and 0.05 µg, respectively. Also, in [1], the Emax was 106%. For the same compound, in [1], the Intrinsic activity amounted to 1. In addition, in the data set with Mus musculus [13], the result was Active. In addition, the remaining at 1.5 h in data set [2] was determined as 96%. Besides, the Retention_time in data set [4] was determined as 20.5 min. Also, the outcome with Mus musculus [14] was inactive. Besides, the Ki on Mu-type opioid receptor [5] amounted to 0.35 nM; in [7], 1.12 nM; in data set [10], 171 nM. In addition, the results for the EC50 (in [8]; at Mu-type opioid receptor [11]) were 6.61 nM and 2.04 nM, respectively.

With `Cc1cc(O)cc(C)c1C[C@H](N)C(=O)N[C@@H]1CCCCNC(=O)C[C@@H](C(N)=O)NC(=O)[C@@H](Cc2cccc3ccccc23)NC(=O)[C@H](Cc2ccccc2)NC1=O` (H-[Dmt][dK]F[d1Nal]D-NH2; lactam 2-5), the Activity result with Mus musculus [12] was “Dose-dependent effect”; in the data set on Mus musculus [6] it was 82%. Besides, the figures for the ED50 with Mus musculus [12] and with Mus musculus [9] were 1.16 mg/kg and 0.06 µg, respectively. Moreover, the Emax in [1] amounted to 79%. The values for the Intrinsic activity in [1] and in data set [16] were 0.74 and 0.5, respectively. Further, the result in the data set on Mus musculus [13] was Active. Further, the remaining at 1.5 h in data set [2] was 96%. For the same compound, the Retention_time in data set [4] was determined as 16.02 min. Further, the results for the EC50 (in [15]; in data set [8]; at Mu-type opioid receptor [11]) were 64.6 nM, 41.7 nM and 5.62 nM, respectively. Further, in the data set with Mus musculus [14], the outcome was inactive. In addition, the Ki worked out at 0.25 nM on Mu-type opioid receptor [5], 1.78 nM in [7] and 51.2 nM in data set [10].

For `Cc1cc(O)cc(C)c1C[C@H](N)C(=O)N[C@@H]1CCCCNC(=O)C[C@@H](C(N)=O)NC(=O)[C@@H](Cc2ccc3ccccc3c2)NC(=O)[C@H](Cc2ccccc2)NC1=O` (H-[Dmt][dK]F[d2Nal]D-NH2; lactam 2-5), the values for the Activity result in the data set on Mus musculus [12] and in the data set with Mus musculus [6] were “Dose-dependent effect” and 55%, respectively. For the same compound, the ED50 in the data set on Mus musculus [12] is 3.24 mg/kg; in the data set with Mus musculus [9], 0.08 µg. In addition, the Intrinsic activity in data set [1] is 0.44; in data set [16] it was 0.31. The result in the data set with Mus musculus [13] was Active. Also, the remaining at 1.5 h in data set [2] was 95.6%. In addition, the Retention_time in data set [4] came to 16.1 min. Besides, the EC50 is 53.7 nM in data set [15], 102 nM in [8] and 3.63 nM at Mu-type opioid receptor [11]. Also, in the data set on Mus musculus [14], the result was inactive. For the same compound, the Ki was determined as 0.44 nM at Mu-type opioid receptor [5], 1.02 nM in [7] and 110 nM in [10].

With `CC[C@H](C)[C@H](NC(=O)[C@H](CCCNC(=N)N)NC(=O)[C@H](CCCNC(=N)N)NC(=O)[C@H](CC(C)C)NC(=O)[C@H](Cc1ccccc1)NC(=O)CNC(=O)CNC(=O)[C@@H](N)Cc1ccc(O)cc1)C(=O)N[C@@H](CCCNC(=N)N)C(=O)N1CCC[C@H]1C(=O)N[C@@H](CCCCN)C(=O)N[C@@H](CC(C)C)C(=O)N[C@@H](CCCCN)C(=O)O` [ANALOG OF DYNORPHIN A], in data set [16], the Intrinsic activity is 0.99.

For `NC(=O)[C@H](Cc1ccccc1)NC(=O)[C@H](Cc1ccccc1)NC(=O)[C@@H]1CCCN1C(=O)[C@@H](N)Cc1ccc(O)cc1` [ENDOMORPHIN 2], the remaining at 1.5 h in [2] worked out at 0.61%. For the same compound, the Retention_time in [4] is 17.25 min. Further, the ED50 in the data set with Mus musculus [9] amounted to 1.82 µg.

Source of the values: ChEMBL document CHEMBL3758180, “Synthesis of mixed MOR/KOR efficacy cyclic opioid peptide analogs with antinociceptive activity after systemic administration” (Eur J Med Chem, 2016).
